Compounds with a hit are over-represented: about 2.6% of the library has one in this group of screens.
STEP block = STEP phosphatase inhibitors, primary screen, biochemical, fluorescence intensity, uHTS | Tyrosine-protein phosphatase non-receptor type 5 (Homo sapiens), P54829 | recombinant STEP, OMFP fluorogenic substrate | inhibition, % at 20 µM | hit rate 0.25% among 360,000 | AID 588621, 2011;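 active = inhibition at 20 µM, scaled per plate between control wells, above about 37%, limit read from the data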;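 also: 0% = DMSO with enzyme and substrate and 100% = substrate only without enzyme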
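Test system: STEP tyrosine phosphatase / Reagent: OMFP at 25 µM / Doses: 20 µM, 1% DMSO / Read-out: percent inhibition scaled to no-enzyme and uninhibited-enzyme controls, plate-pattern corrected / Detection: FITC-channel fluorescence of OMFP product / Medium: Bis-Tris buffer pH 6.0, 2.5 mM DTT, 0.005% Tween 20 / Schedule: 20 min at room temperature, dark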
rCAG RNA binder = binders of r(CAG) RNA repeats, primary screen, biochemical, fluorescence | r(CAG) RNA repeat, TO-PRO-1 dye displacement fluorescence | inhibition, % at 3 µM | hit rate 1.3% among 370,000;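 active = inhibition above the plate cutoff, the mean of all test compounds on that plate plus 3 SD, cut at about 35% in these data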;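 also: 0% = DMSO alone and 100% = 100 µM mitoxantrone as full dye displacement; higher means more dye released from RNA so lower well fluorescence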
Scp1 inh = Scp-1 phosphatase inhibitors, primary screen, biochemical, colorimetric, uHTS; AID 493091, 2011; Recombinant Scp1, phosphopeptide, malachite green phosphate absorbance; Carboxy-terminal domain RNA polymerase II polypeptide A small phosphatase 1 (Homo …; inhibition, % at 20 µM; hit rate 0.88% among 340,000;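 active = inhibition above about 50% at 20 µM, limit read from the data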;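 also: plate controls were DMSO wells with enzyme for no effect and wells lacking enzyme for full effect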
Target sequence (Q9GZU7 76-261 limits assumed): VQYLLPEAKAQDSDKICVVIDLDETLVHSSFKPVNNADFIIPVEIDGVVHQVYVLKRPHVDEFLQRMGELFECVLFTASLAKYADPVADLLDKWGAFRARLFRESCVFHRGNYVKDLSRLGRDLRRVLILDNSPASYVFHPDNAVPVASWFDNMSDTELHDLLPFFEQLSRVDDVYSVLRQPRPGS
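Test system – truncated SCP-1 phosphatase (76-261aa) · Reagent – Phosphorylated 17-residue peptide substrate · Incubation – 45 min room-temperature reaction, 5 min colour, 30 min stabiliser · Detection – colorimetric phosphate reagent with accelerator and stabiliser, absorbance at 630 nm · Measure – % inhibition at 20 µM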
NadD inh = inhibitors of S. aureus NadD, primary screen, biochemical, colorimetric, uHTS. inhibition, % at 20 µM. Nicotinate-nucleotide adenylyltransferase NadD (Staphylococcus aureus N315). hit rate 0.78% among 360,000. purified NadD enzyme, colorimetric absorbance read-out; in the data active = inhibition above about 26%
LMPTP inh = LMPTP phosphatase inhibitors, primary screen, biochemical, fluorescence intensity, uHTS | AID 651560, 2012 | inhibition, % at 20 µM | hit rate 0.22% among 360,000 | recombinant LMPTP-A, OMFP fluorogenic substrate;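 active = compounds that cut the enzyme signal by at least half of the control window in the single-dose screen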;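 also: plate controls were DMSO wells with enzyme plus substrate for no effect and substrate without enzyme for full effect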
Target sequence (P24666 whole entry, looked up): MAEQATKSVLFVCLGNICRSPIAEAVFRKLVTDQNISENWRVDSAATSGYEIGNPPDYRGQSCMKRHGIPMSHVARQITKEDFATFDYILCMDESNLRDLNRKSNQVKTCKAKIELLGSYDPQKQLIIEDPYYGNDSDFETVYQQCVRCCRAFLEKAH
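Assay system: LMPTP-A phosphatase enzyme | Input: 0.625 nM enzyme | Also added: Fluorogenic phosphatase substrate OMFP at 400 µM final | Compound dosing: One test concentration per compound, 20 µM, with 3% DMSO overall | Schedule: 50 min enzyme reaction at room temperature, protected from light | Signal: Fluorescence intensity | Benchmarks: no-enzyme and uninhibited controls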
rCAG bind conf = small molecules binding CAG repeat RNA – biochemical, fluorescence, confirmation; r(CAG) RNA repeat, TO-PRO-1 dye displacement fluorescence; hit rate 70% among 4,300; shares compounds with rCAG RNA binder; inhibition, % at 3 µM;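 active = inhibition above a per-plate cutoff, the mean inhibition of sample wells plus 3 SD, cut at about 35% in these data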;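 also: loss of TO-PRO-1 fluorescence as compound displaces dye from 1x1 AA loop RNA; 0% = DMSO only wells and 100% = 100 µM mitoxantrone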
dCAG dye counter = displacement of TO-PRO-1 from CAG DNA duplex, counter-screen for rCAG RNA repeat binder project, biochemical, fluorescence, TO-PRO-1 dye, d(CAG) DNA oligo; inhibition, % at 3 µM; shares compounds with rCAG RNA binder; d(CAG) DNA oligo TO-PRO-1 dye displacement; AID 652068, 2013; hit rate 94% among 4,300;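 active = inhibition above its plate's cutoff, the mean test-well inhibition plus 3 SD, cut at about 4.8% in these data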;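 also: 0% = DNA dye mix with DMSO and 100% = 100 µM mitoxantrone; hits displace the dye from DNA and so lower well fluorescence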
dCAG dye DR = inhibitors of DNA CAG/GTC TO-PRO-1 complex, dose response, counter-screen for rCAG RNA repeat binder project, biochemical, fluorescence, TO-PRO-1 dye; DNA CAG/GTC duplex TO-PRO-1 dye displacement fluorescence; IC50, µM; hit rate 20% among 250; shares compounds with rCAG RNA binder; in the data active = IC50 below about 10 µM
Numbers without * were called inactive; i = inactive; . = no result shown.

SMILES	STEP block	rCAG RNA binder	Scp1 inh	NadD inh	LMPTP inh	rCAG bind conf	dCAG dye counter	others
CN(C)c1cccc(C(=O)Nc2ccc(S(=O)(=O)Nc3nccs3)cc2)c1	1.1	35.9*	2.1	10.4	2.5	28.1	10.0*
O=C1NN(c2ccccc2)C(=O)/C1=C\c1ccc(-c2cc([N+](=O)[O-])ccc2O)o1	46.1*	35.6*	87.3*	20.7	84.1*	44.4*	19.0*
Cc1n[nH]c(C)c1S(=O)(=O)NCCc1c[nH]c2ccccc12	.	1.6	.	.	.	.	.
COC(=O)[C@]12C[C@H](CC(=O)NCC34CC5CC(CC(C5)C3)C4)C(=O)N(Cc3ccc(Cl)cc3Cl)C1=C[C@H](C(C)(C)C)O[C@@H]2C	.	2.5	.	.	.	.	.
Cn1c(SCC(=O)Nc2ccc(S(=O)(=O)Nc3nccs3)cc2)nc2sc3c(c2c1=O)CCCC3	.	74.5*	.	.	.	76.8*	42.5*
CCCCCCNC(=O)C1CSCCS(=O)(=O)N1Cc1ccccc1 (centres undefined)	.	-3.7	.	.	.	.	.
CN1C(=O)[C@@](O)(c2cccn2C)c2cc(Cl)ccc21	.	-0.1	.	.	.	.	.
Cc1ccc(C2=CCN(C)C(=O)N2c2ccc(Br)cc2)cc1	.	6.5	.	.	.	.	.
Cc1ccc(C(=O)N/N=C(/CC(=O)c2cccs2)C(F)(F)F)cc1	19.9	45.4*	-5.2	-3.7	0.6	32.0	7.6*
O=C(O)c1ccc([N+](=O)[O-])c2c1C(=O)c1ccccc1C2=O	-0.6	1.3	0.1	6.1	-1.3	.	.
N#CCc1nc(C(c2ccccc2)c2ccccc2)no1	-1.9	39.6*	-10.3	11.2	1.7	16.7	8.0*
Cc1cc(/C=C2/C(=O)NN(c3ccccc3)C2=O)c(C)n1-c1ccc(O)cc1	-1.3	28.1	-9.6	3.6	1.3	.	.
N#Cc1c(=O)c2nc(NCCCO)ncc2n2c(=O)c3ccccc3[nH]c12	7.0	41.3*	20.2	9.0	2.7	66.9*	26.3*	dCAG dye DR=5.36*
COc1ccc(-n2c(SCC(=O)NCC3CCCO3)nnc2-c2ccncc2)cc1 (centres undefined)	.	0.2	.	.	.	.	.
O=C(O)c1cc(-c2ccc(-c3ccc(F)cc3)o2)nc2ccccc12	4.3	37.4*	3.1	-1.2	-1.8	17.4	4.3
CC(C)(C)OC(=O)NCc1cc(F)ccc1/C=C/S(=O)(=O)NC1CCCC1	.	-0.1	.	.	.	.	.
COc1ccc(-c2nnn3c2Cn2c4ccccc4c(=O)n2[C@@H](C(C)C)C3)cc1	.	5.3	.	.	.	.	.
CCOc1cc(/C=C2\SC(=O)N(c3ccc(O)cc3)C2=O)ccc1O	-2.2	4.8	-16.3	-4.0	0.1	.	.
Cn1c(SCC(=O)O)nc2sc3c(c2c1=O)CCC3	1.4	-1.1	0.8	1.7	-3.0	.	.
COc1ccc(Nc2nc(-c3sc(N)nc3C)cs2)cc1	2.3	27.7	2.5	16.5	3.5	.	.
CCOC(=O)c1c(-c2ccccc2)csc1N1C(=O)Nc2ccccc2N1O	1.3	49.8*	-3.4	-0.5	-0.9	38.1*	8.8*
COc1cc(C=C2C(=O)C=CC2=O)ccc1O	.	72.5*	.	7.4	6.2	10.2	5.4*
O=C1CC(NS(=O)(=O)c2cccnc2)CN1c1ccc(F)cc1 (centres undefined)	-0.5	-2.4	3.7	1.8	-0.1	.	.
COc1ccc(S(=O)(=O)Nc2cc(Sc3ncn[nH]3)c(O)c3ccccc23)cc1	.	42.6*	.	.	.	23.9	9.8*
CCCc1cc(=O)oc2cc(C)cc(OCc3nn[nH]n3)c12	-17.2	4.6	-0.4	4.0	-1.8	.	.
SMILES	STEP block	rCAG RNA binder	Scp1 inh	NadD inh	LMPTP inh	rCAG bind conf	dCAG dye counter	others
COc1cc(C2C=C(C34CC5CC(CC(C5)C3)C4)NC(=S)N2)cc(OC)c1OC (centres undefined)	2.2	-0.8	7.1	11.2	-2.1	.	.
O=C(COC(=O)c1cncc(Br)c1)NC12CC3CC(CC(C3)C1)C2	-1.7	2.1	.	1.4	-1.2	.	.
Cc1ccc([C@@H]2CC=C(C(=O)O)[C@H](c3ccc(Cl)cc3)N2S(=O)(=O)c2ccccc2C)cc1	6.6	73.4*	8.2	3.3	0.6	69.8*	31.5*	dCAG dye DR=i
N#Cc1cccc(NC(=O)OCCCN2CCC3(CCCCC3)C2=O)c1	.	-2.1	.	.	.	.	.
O=[N+]([O-])c1cc(-c2nnc(N3CCOCC3)c3ccccc23)ccc1N1CCOCC1	-1.3	89.8*	-1.1	2.4	0.0	1.1	2.0
Cc1ccc(NC(=O)Nc2ccc3c(c2)[C@]2(CC(=O)N(CC(C)C)C2c2ccccc2)C(=O)N3C)cc1Cl (some centres undefined)	.	8.2	.	.	.	.	.
Cc1ccc(S(=O)(=O)Nc2ccccc2C(=O)Nc2ccc(S(=O)(=O)Nc3nccc(C)n3)cc2)cc1	1.2	58.9*	-9.6	9.6	-0.4	55.2*	23.9*
Cc1ccc(-c2nn(CCC(=O)O)cc2/C=C\C(=O)c2ccc(Br)cc2)cc1	-0.8	68.2*	-6.1	-2.4	0.7	73.9*	31.9*	dCAG dye DR=i
COc1cc(NS(=O)(=O)c2ccc(Nc3nc(-c4ccccn4)cs3)cc2)nc(OC)n1	-2.7	44.6*	-4.5	9.6	1.8	34.4	8.9*
COc1ccc(C[N+]2=C(N)N[C@@]3(C=C(C)Cn4c(=O)n(-c5ccccc5)c(=O)n43)C2)c(OC)c1	.	10.1	.	.	.	.	.
O=C(Cc1ccccc1)N1CCC(Oc2cccnc2)CC1	.	2.8	.	.	.	.	.
